The source made the active and inactive calls. No cut-off for these calls is given here.
Tests used:
Hepatitis B virus [1] = assay: Antiviral activity against Hepatitis B virus infected in human HepG2(2.2.15) cells assessed as inhibition of viral e antigen secretion after 6 days by ELISA; assay type: functional, organism-based; conditions: HepG2 2.2.15, 144 h
Summary of the method: (§1)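 HepG 2.2.15 cells in DMEM with 10% FBS, 37 °C, 5% CO2. Treated for 6 days with refeeding every other day. Culture medium centrifuged at 6000 g to clear debris. HBeAg or HBsAg measured by quantitative ELISA on a microplate reader. IC50 = concentration giving 50% inhibition of secretion. Mean of two independent experiments.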

Hepatitis B virus [2] = assay: Antiviral activity against Hepatitis B virus infected in human HepG2(2.2.15) cells assessed as inhibition of viral surface antigen secretion after 6 days by ELISA; assay type: functional, organism-based; conditions: HepG2 2.2.15, 144 h; summary of the method: as §1
[3] = Cytotoxicity against human HepG2(2.2.15) cells; assay type: cell-based
Summary of the method: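 HepG 2.2.15 cells in DMEM with 10% FBS, 37 °C, 5% CO2. CC50 = concentration killing 50% of cells. Mean of two independent experiments.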

Hepatitis B virus [4] = assay: Antiviral activity against Hepatitis B virus infected in human HepG2(2.2.15) cells assessed as inhibition of viral DNA replication after 6 days by PCR analysis; assay type: functional, organism-based
Summary of the method: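 HepG 2.2.15 cells in DMEM with 10% FBS, 5 mM L-glutamine, penicillin/streptomycin, 37 °C, 5% CO2; seeded 5 × 10^5 per well, medium changed every 2 days. Compound added after 6 days, refed every other day for 6 more days. HBV DNA by real-time PCR against a cloned HBV plasmid standard series. IC50 = 50% inhibition. Mean of two independent experiments.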

[5] = Selectivity index, ratio of CC50 for human HepG2(2.2.15) cells to IC50 for Hepatitis B virus infected in human HepG2(2.2.15) cells assessed as inhibition of viral e antigen secretion; assay type: functional
Summary of the method: (§2)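 Ratio of CC50 in HepG 2.2.15 cells to the IC50 for HBeAg or HBsAg secretion. Both values come from ELISA and cytotoxicity runs on the same cell line. Each input is the mean of two independent experiments.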

[6] = Selectivity index, ratio of CC50 for human HepG2(2.2.15) cells to IC50 for Hepatitis B virus infected in human HepG2(2.2.15) cells assessed as inhibition of viral surface antigen secretion; assay type: functional; summary of the method: as §2
Nucleic Acid [7] = assay: Inhibition of preS2 promoter transcriptional activity in human HepG2 cells transfected with pGL3 at 0.02 mM by luciferase reporter gene assay relative to mock-treated control; conditions: Hepatitis B virus
Nucleic Acid [8] = assay: Increase of enhancer 1 transcriptional activity in HBV infected in human HepG2(2.2.15) cells transfected with pGL3 at 0.02 mM by luciferase reporter gene assay relative to mock-treated control; assay type: cell-based; conditions: Hepatitis B virus
Summary of the method: (§3)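 HepG2 cells transfected with pGL3-based firefly luciferase constructs carrying HBV promoter or enhancer elements; pGL3 Basic as control, phRL-CMV Renilla as internal control. Treated with 0.02 mM; read by dual-luciferase assay. Fold activity = treated promoter activity / mock-treated activity. Triplicate samples.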

Nucleic Acid [9] = assay: Increase of core/pregenomic factor transcriptional activity in HBV infected in human HepG2(2.2.15) cells transfected with pGL3 at 0.02 mM by luciferase reporter gene assay relative to mock-treated control; assay type: cell-based; conditions: Hepatitis B virus; summary of the method: as §3
[10] = Cytotoxicity against human HepG2(2.2.15) cells assessed as cell viability at 0.02 mM after 72 hrs by MTT assay; assay type: cell-based; conditions: read-out: Activity
Nucleic Acid [11] = assay: Increase of X promoter transcriptional activity in HBV infected in human HepG2(2.2.15) cells transfected with pGL3 at 0.02 mM by luciferase reporter gene assay relative to mock-treated control; assay type: cell-based; conditions: Hepatitis B virus; summary of the method: as §3
[12] = Cytotoxicity against human HepG2(2.2.15) cells assessed as cell viability at 0.02 mM after 48 hrs by MTT assay; assay type: cell-based; conditions: read-out: Activity
Nucleic Acid [13] = assay: Increase of enhancer 2 transcriptional activity in HBV infected in human HepG2(2.2.15) cells transfected with pGL3 at 0.02 mM by luciferase reporter gene assay relative to mock-treated control; assay type: cell-based; conditions: Hepatitis B virus; summary of the method: as §3
Nucleic Acid [14] = assay: Increase of preS1 promoter transcriptional activity in HBV infected in human HepG2(2.2.15) cells transfected with pGL3 at 0.02 mM by luciferase reporter gene assay relative to mock-treated control; assay type: cell-based; conditions: Hepatitis B virus; summary of the method: as §3
[15] = Hepatitis B virus, HepG2 2.2.15, 144 h, read-out: IC50

SMILES	IC50 (Hepatitis B virus [1])	IC50 (Hepatitis B virus [2])	IC50 (Hepatitis B virus [4]; [15])	IC50 (Hepatitis B virus [4]; hepg2 2.2.15)	CC50 [3]	Selectivity Index [5]	Selectivity Index [6]	inhibition (Nucleic Acid [7])	fold change (FC) (Nucleic Acid [8])	fold change (FC) (Nucleic Acid [9])	viability at 72 h, 20 µM [10]	fold change (FC) (Nucleic Acid [11])	viability at 48 h, 20 µM [12]	fold change (FC) (Nucleic Acid [13])	fold change (FC) (Nucleic Acid [14])
COc1cccc(/C=C/C(=O)OCc2c(-c3ccccc3Cl)c3cc(Cl)ccc3[nH]c2=O)c1	18 µM	11 µM	160 µM		> 1800 µM	>100	>170								
O=C(/C=C/c1ccc(C(F)(F)F)cc1)OCCc1c(-c2ccccc2Cl)c2cc(Cl)ccc2[nH]c1=O	19 µM	230 µM		Not Active	> 1400 µM	>73	>6.1								
O=C(/C=C/c1cccc(C(F)(F)F)c1)OCCc1c(-c2ccccc2Cl)c2cc(Cl)ccc2[nH]c1=O	22 µM	58 µM	410 µM		> 1400 µM	>63	>24								

More lines, in order of falling IC50 (Hepatitis B virus [1]), values ahead:

IC50 (Hepatitis B virus [1])	IC50 (Hepatitis B virus [2])	IC50 (Hepatitis B virus [4]; [15])	IC50 (Hepatitis B virus [4]; hepg2 2.2.15)	SMILES	CC50 [3]	Selectivity Index [5]	Selectivity Index [6]	inhibition (Nucleic Acid [7])	fold change (FC) (Nucleic Acid [8])	fold change (FC) (Nucleic Acid [9])	viability at 72 h, 20 µM [10]	fold change (FC) (Nucleic Acid [11])	viability at 48 h, 20 µM [12]	fold change (FC) (Nucleic Acid [13])	fold change (FC) (Nucleic Acid [14])
57 µM	21 µM		Not Active	COc1ccc(/C=C/C(=O)OCCc2c(-c3ccccc3Cl)c3cc(Cl)ccc3[nH]c2=O)cc1OC	> 1200 µM	>21	>58								
48 µM	490 µM		Not Active	COc1ccc(/C=C/C(=O)OCCc2c(-c3ccccc3Cl)c3cc(Cl)ccc3[nH]c2=O)cc1	> 1200 µM	>25	>2.5								
28 µM	20 µM		Not Active	COc1cccc(/C=C/C(=O)OCCCc2c(-c3ccccc3Cl)c3cc(Cl)ccc3[nH]c2=O)c1	> 1100 µM	>39	>55								
27 µM	33 µM	110 µM		O=C(/C=C/c1cccc(F)c1)OCCc1c(-c2ccccc2Cl)c2cc(Cl)ccc2[nH]c1=O	> 1600 µM	>58	>48								
26 µM	10 µM	45 µM		COc1cccc(/C=C/C(=O)OCCc2c(-c3ccccc3Cl)c3cc(Cl)ccc3[nH]c2=O)c1	> 1300 µM	>51	>135	Active	12	4	80.4%	4	95.2%	14	4

Reference: ChEMBL document CHEMBL1649405, “Structure-activity relationships study of 6-chloro-4-(2-chlorophenyl)-3-(2-hydroxyethyl) quinolin-2(1H)-one derivatives as novel non-nucleoside anti-hepatitis B virus agents” (Eur J Med Chem, 2011)
